Measured values reported in article PMC4335074 (Clinical cancer research : an official journal of the …, 2014).
Read-outs that look alike come from different tables or passages of the source.

How the values were obtained:
KRAS-mutant NSCLC = details: phase II, KRAS-mutant NSCLC patients; cited from earlier work
AKT 3 = details: cited from earlier work
tumour pS473 AKT = details: MK-2206 monotherapy 60 mg QOD; cited from earlier work
AKT 2 = details: cited from earlier work
[1] = preclinical models; no reference given; cited from earlier work
pT70 4E-BP1 = assay: Immunoblotting of downstream signalling biomarkers in HCT116 cells; type: cell-based, Human; details: HCT116, 24 hours, immunoblot
Summary of the method: (§1)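 HCT116 colon cancer cells (KRAS G13D; from ATCC, STR-authenticated) were exposed for 24 h to the AKT-inhibitor test compound, the MEK-inhibitor test compound, or both together, each at set concentrations, before immunoblot analysis of phospho-markers.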

pS473 AKT [2] = assay: as above; type: cell-based, Human; details: HCT116, 24 hours, immunoblot
Summary of the method: as §1

CYP1A2 = details: no reference given; cited from earlier work
AKT 1 = details: cited from earlier work
CYP3A4 = details: no reference given; cited from earlier work
CYP2C19 = details: no reference given; cited from earlier work
[3] = cited from earlier work
[4] = Phase I combination study: pharmacokinetics; type: in vivo, human; details: for Cmax: selumetinib 100 mg QD, combination MTD cohort
[5] = system: pS235/236 S6 ribosomal protein (S6RP); assay: Immunoblotting of downstream signalling biomarkers in HCT116 cells; type: cell-based, Human; details: HCT116, 24 hours, immunoblot
Summary of the method: as §1

P-glycoprotein = details: no reference given; cited from earlier work
pS473 AKT [6] = details: at 57 nmol/L MK-2206, preclinical models; no reference given; cited from earlier work
pT202/Y204 ERK = assay: Immunoblotting of downstream signalling biomarkers in HCT116 cells; type: cell-based, Human; details: HCT116, 24 hours, immunoblot
Summary of the method: as §1

[7] = selumetinib monotherapy, cited from earlier work
pERK = details: at 6 hours, peripheral blood mononuclear cells and paired tumour biopsies; cited from earlier work
MEK = details: non-ATP competitive; cited from earlier work

SMILES: CC(=O)O[C@@]12CO[C@@H]1C[C@H](O)[C@@]1(C)C(=O)[C@H](O)C3=C(C)[C@@H](OC(=O)[C@H](O)[C@@H](NC(=O)OC(C)(C)C)c4ccccc4)C[C@@](O)([C@@H](OC(=O)c4ccccc4)[C@H]21)C3(C)C [docetaxel]
- Median overall survival (OS) (KRAS-mutant NSCLC): 5.3 months
- Progression free survival (KRAS-mutant NSCLC): 2.1 months

SMILES: NC1(c2ccc(-c3nc4ccn5c(=O)[nH]nc5c4cc3-c3ccccc3)cc2)CCC1 [MK-2206]
- IC50 (AKT 3): 0.065 µM
- Median suppression of post-dose tumour pS473 AKT (tumour pS473 AKT): 81%
- IC50 (AKT 2): 0.012 µM
- Inhibition of pT70 4E-BP1 (pT70 4E-BP1): incompletely inhibited
- Inhibition of pS473 AKT (pS473 AKT [2]): completely abrogated
- Inhibition of CYP1A2 (CYP1A2): neither of these drugs is a potent inhibitor
- Inhibition of CYP3A4 (CYP3A4): neither of these drugs is a potent inhibitor
- Inhibition of CYP2C19 (CYP2C19): neither of these drugs is a potent inhibitor
- Terminal half-life (t1/2) ([3]; MK-2206 monotherapy 60 mg QOD): 71.3 h
- Maximum-tolerated dose (MTD) ([3]; MK-2206 monotherapy, QOD schedule): 60 mg
- Maximum-tolerated dose (MTD) ([3]; MK-2206 monotherapy, weekly schedule): 200 mg
- Clinical toxicities ([3]; MK-2206 monotherapy): erythematous maculopapular rash and stomatitis
- Dose-limiting toxicity (DLT) ([3]; MK-2206 monotherapy): Rash
- half-life ([4]; human, in vivo, oral): 61.7 ± 15.2 h
- Patients achieving target steady-state trough concentration of >57 nmol/L ([4]; in 48 hours at the 135 mg QW MTD level): 100%
- Inhibition of pS235/236 S6RP [5]: no effect
- P-glycoprotein inhibition (P-glycoprotein): only a weak inhibitor
- P-glycoprotein substrate status (P-glycoprotein): substrates
- Inhibition of pS473 AKT (pS473 AKT [6]): > 70%
- Inhibition of pT202/Y204 ERK (pT202/Y204 ERK): no effect

SMILES: Cn1cnc2c(F)c(Nc3ccc(Br)cc3Cl)c(C(=O)NOCCO)cc21 [selumetinib]
- Inhibition of pT70 4E-BP1 (pT70 4E-BP1): incompletely suppressed
- Inhibition of pS473 AKT (pS473 AKT [2]): did not affect
- Inhibition of CYP1A2 (CYP1A2): neither of these drugs is a potent inhibitor
- Inhibition of CYP3A4 (CYP3A4): neither of these drugs is a potent inhibitor
- Inhibition of CYP2C19 (CYP2C19): neither of these drugs is a potent inhibitor
- Established dose ([7]; freebase powder formulation, BID): 100 mg
- Terminal t1/2 ([7]; hydrogen sulphate oral capsule): 5.3 h
- Clinical toxicities [7]: acneiform dermatitis, diarrhoea, fatigue, nausea, and peripheral oedema
- Dose-limiting toxicity (DLT) [7]: Rash
- Suppression of pERK (pERK): observed
- IC50 (MEK): 0.01 to 0.014 µM
- Cmax ([4]; human, in vivo, oral, Cmax range): 0.554 to 2.54 µg/mL
- Cmax ([4]; human, in vivo, oral, Mean Cmax): 1.14 µg/mL
- Inhibition of pS235/236 S6RP [5]: incompletely suppressed
- P-glycoprotein inhibition (P-glycoprotein): not an inhibitor
- P-glycoprotein substrate status (P-glycoprotein): substrates
- Inhibition of pT202/Y204 ERK (pT202/Y204 ERK): blocked pT202/Y204 ERK completely
